Measured values taken from ChEMBL document CHEMBL3244318, “Prostaglandins and congeners. 14. Synthesis and bronchodilator activity of dl-16,16-trimethyleneprostaglandins” (1977).
The source made the active and inactive calls. The calls are words filed in the database; no cut-off is given here.

How the values were obtained:
[1] = test system: Cavia porcellus; experiment: Bronchodilatory activity in iv dosed Hartley guinea pig assessed as inhibition of serotonin-induced constriction compound of total 3 to 4 doses at 15 mins interval starting first dose 2 mins post challenge; format: functional
Method in brief: (§1)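 Ventilated, curarized guinea pigs received repeated 12-s IV spasmogen injections every 5 min, tuned to a 20-50 cm water rise in tracheal pressure. Three or four logarithmically spaced IV doses were given over 1 min, at 15-min intervals, with at least four animals per spasmogen. ED50 is the dose giving -50% spasm variation, taken from a semilog regression. When -50% was not reached, ED50 is reported as greater than the top dose.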

[2] = test system: Cavia porcellus; experiment: Bronchodilatory activity in iv dosed Hartley guinea pig assessed as inhibition of histamine-induced constriction compound of total 3 to 4 doses at 15 mins interval starting first dose 2 mins post challenge; format: functional; method in brief: as §1
[3] = test system: Cavia porcellus; experiment: Bronchodilatory activity in iv dosed Hartley guinea pig assessed as inhibition of acetylcholine-induced constriction compound of total 3 to 4 doses at 15 mins interval starting first dose 2 mins post challenge; format: functional; method in brief: as §1
[4] = test system: Cavia porcellus; experiment: Bronchodilatory activity in iv dosed Hartley guinea pig assessed as inhibition of acetylcholine-induced constriction at 3.2 mg/kg, iv of total 3 to 4 doses at 15 mins interval starting 2 mins post challenge; format: functional
Method in brief: (§2)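 Artificially ventilated, curarized guinea pigs. Spasmogen was given IV in 12-s injections every 5 min, adjusted to raise tracheal pressure by 20-50 cm water. After three similar control spasms, drug was infused IV over 1 min. Sodium salts were given in water and esters in 10% aqueous ethanol. Read-out was % variation of spasm amplitude versus control, in at least four animals per spasmogen.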

[5] = test system: Cavia porcellus; experiment: Bronchodilatory activity in iv dosed Hartley guinea pig assessed as inhibition of histamine-induced constriction at 3.2 mg/kg, iv of total 3 to 4 doses at 15 mins interval starting 2 mins post challenge; format: functional; method in brief: as §2
[6] = test system: Cavia porcellus; experiment: Bronchodilatory activity in iv dosed Hartley guinea pig assessed as inhibition of serotonin-induced constriction at 3.2 mg/kg, iv of total 3 to 4 doses at 15 mins interval starting 2 mins post challenge; format: functional; method in brief: as §2
[7] = test system: Canis familiaris; experiment: Bronchodilatory activity in anesthetized dog assessed as inhibition of pilocarpine-induced bronchospasms compound administered through aerosol 15 mins post challenge measured up to 1 hr; format: functional, organism-based; conditions: Canis lupus familiaris
[8] = Cavia porcellus, Hartley, iv, read-out: ED50

Work on `CCCCC1([C@H](O)/C=C/C2CCC(=O)[C@@H]2CCCCCCC(=O)OCC)CCC1` (mixture of isomers) yielded an ED50 [1] of 409 µg/kg and an ED50 [2, 8] of 15.1 µg/kg.
`CCCCC1([C@@H](O)/C=C/C2CCC(=O)[C@@H]2CCCCCCC(=O)OCC)CCC1` (mixture of isomers) showed an ED50 [2, 8] of 32 µg/kg and an ED50 [3, 8] of 2.06 µg/kg.
`CCCCC1([C@H](O)/C=C/C2CCC(=O)[C@@H]2CCCCCCC(=O)O)CCC1` (mixture of isomers) showed an ED50 [2, 8] of 2.4 µg/kg and an ED50 ([3]; Cavia porcellus, Hartley, iv) of 47.8 µg/kg.
With `CCCCC1([C@@H](O)/C=C/C2CCC(=O)[C@@H]2CCCCCCC(=O)O)CCC1` (mixture of isomers) the ED50 [1] was 20.3 µg/kg, the ED50 [2, 8] was 13.9 µg/kg and the inhibition in vivo at 3.2 mg/kg [4] was < 50%.
`CCCCC1([C@H](O)/C=C/C2CCC(=O)[C@@H]2C/C=C\CCCC(=O)O)CCC1` (mixture of isomers) was tested, and the ED50 [1] was 7.67 µg/kg, the ED50 [2, 8] was 2.2 µg/kg and the ED50 [3, 8] was 24.2 µg/kg.
In the case of `CCCCC1([C@@H](O)/C=C/C2CCC(=O)[C@@H]2C/C=C\CCCC(=O)O)CCC1` (mixture of isomers), the inhibition in vivo at 3.2 mg/kg [5] is reported as < 50% and the inhibition in vivo at 3.2 mg/kg [4] is reported as < 50%.
For `CCCCC1([C@H](O)/C=C/C2CCC(=O)[C@@H]2CCCCCC(=O)OCC)CCC1` (mixture of isomers), the inhibition in vivo at 3.2 mg/kg [6] was < 50%, the inhibition in vivo at 3.2 mg/kg [5] was < 50% and the inhibition in vivo at 3.2 mg/kg [4] was < 50%.
In the case of `CCCCC1([C@H](O)/C=C/C2CCC(=O)[C@@H]2C/C=C\CCCC(=O)OCC)CCC1` (mixture of isomers), the ED50 [1] is reported as 135 µg/kg and the ED50 [2, 8] is reported as 221 µg/kg.
`CCCCC1([C@@H](O)/C=C/C2CCC(=O)[C@@H]2C/C=C\CCCC(=O)OCC)CCC1` (mixture of isomers) was tested, and the inhibition in vivo at 3.2 mg/kg [6] was < 50%, the inhibition in vivo at 3.2 mg/kg [5] was < 50% and the inhibition in vivo at 3.2 mg/kg [4] was < 50%.
`CCCCC1([C@H](O)/C=C/C2CCC(=O)[C@@H]2CCCCCC(=O)O)CCC1` (mixture of isomers) showed an ED50 [1] of 32 µg/kg, an ED50 [2, 8] of 32 µg/kg and an ED50 [3, 8] of 320 µg/kg.
`CCCCC1([C@H](O)/C=C/C2CCC(=O)[C@@H]2CCCCCCCC(=O)OCC)CCC1` (mixture of isomers) was tested, and the inhibition in vivo at 3.2 mg/kg [6] was < 50%, the inhibition in vivo at 3.2 mg/kg [5] was < 50% and the inhibition in vivo at 3.2 mg/kg [4] was < 50%.
For `CCCCC1([C@@H](O)/C=C/C2CCC(=O)[C@@H]2CCCCCCCC(=O)OCC)CCC1` (mixture of isomers), the inhibition in vivo at 3.2 mg/kg [6] was < 50%, the inhibition in vivo at 3.2 mg/kg [5] was < 50% and the inhibition in vivo at 3.2 mg/kg [4] was < 50%.
In the case of `CCCCC1([C@H](O)/C=C/C2CCC(=O)[C@@H]2CCCCCCCC(=O)O)CCC1` (mixture of isomers), the inhibition in vivo at 3.2 mg/kg [6] is reported as < 50%, the inhibition in vivo at 3.2 mg/kg [5] is reported as < 50% and the inhibition in vivo at 3.2 mg/kg [4] is reported as < 50%.
For `CCCCC1([C@@H](O)/C=C/C2CCC(=O)[C@@H]2CCCCCCCC(=O)O)CCC1` (mixture of isomers), the inhibition in vivo at 3.2 mg/kg [6] was < 50%, the inhibition in vivo at 3.2 mg/kg [5] was < 50% and the inhibition in vivo at 3.2 mg/kg [4] was < 50%.
`CCCCC1([C@H](O)/C=C/C2CCC(=O)[C@@H]2CCCCCCCCC(=O)OCC)CCC1` (mixture of isomers) was tested, and the ED50 [1] was 4380 µg/kg, the ED50 [2, 8] was 6210 µg/kg and the inhibition in vivo at 3.2 mg/kg [4] was < 50%.
With `CCCCC1([C@@H](O)/C=C/C2CCC(=O)[C@@H]2CCCCCCCCC(=O)OCC)CCC1` (mixture of isomers) the inhibition in vivo at 3.2 mg/kg [6] was < 50%, the inhibition in vivo at 3.2 mg/kg [5] was < 50% and the inhibition in vivo at 3.2 mg/kg [4] was < 50%.
`CCCCC1([C@H](O)/C=C/C2CCC(=O)[C@@H]2CCCCCCCCC(=O)O)CCC1` (mixture of isomers) was tested, and the inhibition in vivo at 3.2 mg/kg [6] was < 50%, the inhibition in vivo at 3.2 mg/kg [5] was < 50% and the inhibition in vivo at 3.2 mg/kg [4] was < 50%.
With `CCCCC1([C@@H](O)/C=C/C2CCC(=O)[C@@H]2CCCCCCCCC(=O)O)CCC1` (mixture of isomers) the inhibition in vivo at 3.2 mg/kg [6] was < 50%, the inhibition in vivo at 3.2 mg/kg [5] was < 50% and the inhibition in vivo at 3.2 mg/kg [4] was < 50%.
In the case of `CCCCC1([C@H](O)/C=C/C2CCC(=O)[C@@H]2CCCCC(C)(C)CC(=O)OCC)CCC1` (mixture of isomers), the inhibition in vivo at 3.2 mg/kg [6] is reported as < 50%, the inhibition in vivo at 3.2 mg/kg [5] is reported as < 50% and the inhibition in vivo at 3.2 mg/kg [4] is reported as < 50%.
`CCCCC1([C@@H](O)/C=C/C2CCC(=O)[C@@H]2CCCCC(C)(C)CC(=O)OCC)CCC1` (mixture of isomers) was tested, and the inhibition in vivo at 3.2 mg/kg [6] was < 50%, the inhibition in vivo at 3.2 mg/kg [5] was < 50% and the inhibition in vivo at 3.2 mg/kg [4] was < 50%.
`CCCCC1([C@H](O)/C=C/C2CCC(=O)[C@@H]2CCCCC(C)(C)CC(=O)O)CCC1` (mixture of isomers) was tested, and the inhibition in vivo at 3.2 mg/kg [6] was < 50%, the inhibition in vivo at 3.2 mg/kg [5] was < 50% and the inhibition in vivo at 3.2 mg/kg [4] was < 50%.
In the case of `CCCCC1([C@@H](O)/C=C/C2CCC(=O)[C@@H]2CCCCC(C)(C)CC(=O)O)CCC1` (mixture of isomers), the inhibition in vivo at 3.2 mg/kg [6] is reported as < 50%, the inhibition in vivo at 3.2 mg/kg [5] is reported as < 50% and the inhibition in vivo at 3.2 mg/kg [4] is reported as < 50%.
Compound `CCCCC1([C@H](O)/C=C/C2CCC(=O)[C@@H]2CCCCSCC(=O)OCC)CCC1` (mixture of isomers) has an ED50 [1] of 300 µg/kg, an ED50 [2, 8] of 30 µg/kg and an ED50 [3, 8] of 909 µg/kg.
`CCCCC1([C@@H](O)/C=C/C2CCC(=O)[C@@H]2CCCCSCC(=O)OCC)CCC1` (mixture of isomers) was tested, and the ED50 [2, 8] was > 672 µg/kg, the inhibition in vivo at 3.2 mg/kg [6] was < 50% and the inhibition in vivo at 3.2 mg/kg [4] was < 50%.
With `CCCCC1([C@H](O)/C=C/C2CCC(=O)[C@@H]2CCCCSCC(=O)O)CCC1` (mixture of isomers) the ED50 [1] was 171 µg/kg, the ED50 [2, 8] was 91.2 µg/kg and the inhibition in vivo at 3.2 mg/kg [4] was < 50%.
With `CCCCC1([C@@H](O)/C=C/C2CCC(=O)[C@@H]2CCCCSCC(=O)O)CCC1` (mixture of isomers) the ED50 [2, 8] was 606 µg/kg, the inhibition in vivo at 3.2 mg/kg [6] was < 50% and the inhibition in vivo at 3.2 mg/kg [4] was < 50%.
Compound `CCCCC1([C@H](O)/C=C/C2[C@H](O)CC(=O)[C@@H]2CCCCCCC(=O)O)CCC1` (mixture of isomers) has an ED50 [1] of 1.26 µg/kg, an ED50 [2] of 0.555 µg/kg and an ED50 [3, 8] of 1.45 µg/kg. The inhibition [7] was “Active”.
With `CCCCC1([C@@H](O)/C=C/C2[C@H](O)CC(=O)[C@@H]2CCCCCCC(=O)O)CCC1` (mixture of isomers) the ED50 [1] was 43.9 µg/kg, the ED50 [2, 8] was 17 µg/kg and the ED50 [3, 8] was 30 µg/kg. The inhibition [7] was “Active”.
Work on `CCCCC1([C@H](O)/C=C/C2[C@H](O)CC(=O)[C@@H]2C/C=C\CCCC(=O)O)CCC1` (mixture of isomers) yielded an ED50 [1] of 2.51 µg/kg, an ED50 [2, 8] of 1.54 µg/kg and an ED50 [3, 8] of 1.06 µg/kg.
`CCCCC1([C@@H](O)/C=C/C2[C@H](O)CC(=O)[C@@H]2C/C=C\CCCC(=O)O)CCC1` (mixture of isomers) gave an ED50 [1] of 305 µg/kg, an ED50 [2, 8] of 48.4 µg/kg and an ED50 [3, 8] of 32 µg/kg.
For `CCCC1([C@H](O)/C=C/C2[C@H](O)CC(=O)[C@@H]2C/C=C\CCCC(=O)O)CCC1` (mixture of isomers), the ED50 [1] was 3 µg/kg, the ED50 [2] was 0.0979 µg/kg and the ED50 [3, 8] was 3 µg/kg.
With `CCCC1([C@@H](O)/C=C/C2[C@H](O)CC(=O)[C@@H]2C/C=C\CCCC(=O)O)CCC1` (mixture of isomers) the ED50 [1] was 265 µg/kg, the ED50 [2, 8] was 46.7 µg/kg and the inhibition in vivo at 3.2 mg/kg [4] was < 50%.
`CCCCC[C@H](O)/C=C/[C@H]1[C@H](O)CC(=O)[C@@H]1CCCCCCC(=O)O` [ALPROSTADIL] showed an ED50 [1] of 1.07 µg/kg, an ED50 [2, 8] of 0.7 µg/kg and an ED50 [3] of 3.3 µg/kg. For the same compound, the inhibition [7] was “Active”.
